Experimental findings from ChEMBL document CHEMBL1275392, “Assessment of chemoselective neoglycosylation methods using chlorambucil as a model” (2010) are described below.

Assay [1] can be described thus: Growth inhibition of human p53 deficient Hep3B cells after 7 days by celltiter-glo assay. It counts as functional, Hep 3B2. To be noted: 168 h. The essentials: (§1)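 Cells seeded at 500 per well in 384-well plates. Compounds came from 30 mM DMSO stocks, serially diluted and tested in quadruplicate. Incubation was 7 d at 37 °C under 5% CO2. Calcein AM (10 μM) and EthD-1 were added, followed by a fluorescence read. CellTiter-Glo lysis was then done for 10 min at room temperature, with a luminescence read. GI50 came from curve fitting.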
Background: In ATP-based viability assays light output follows the ATP content of the culture.

The test system of assay [2] is A549. As to the kind of experiment: Growth inhibition of human A549 cells expressing p53 after 7 days by celltiter-glo assay. Format: functional. The note with it: A549, 168 h.
For assay [3], the system named is SK-OV-3. The assay is described as follows: Growth inhibition of human SKOV3 cells after 7 days by celltiter-glo assay. Format: functional. The note with it: SK-OV-3, 168 h.
The subject of assay [4] is NCI-H460. The assay is described as follows: Growth inhibition of human NCI-H460 cells after 7 days by celltiter-glo assay. Format: functional. To be noted: NCI-H460, 168 h.
The subject of assay [5] is MCF7. As to the kind of experiment: Growth inhibition of human MCF7 cells after 7 days by celltiter-glo assay. Format: functional. The note with it: MCF7, 168 h.
Assay [6] in a line: Growth inhibition of human p53 deficient H1299 cells after 7 days by celltiter-glo assay. It counts as functional. The note with it: NCI-H1299, 168 h. The method, boiled down: as §1
Assay [7] has as its system HCT-15. The assay is described as follows: Growth inhibition of human HCT15 cells after 7 days by celltiter-glo assay. Format: functional. To be noted: HCT-15, 168 h.
Assay [8] has as its system DU-145. As to the kind of experiment: Growth inhibition of human DU145 cells after 7 days by celltiter-glo assay. It counts as functional. The note with it: DU-145, 168 h.
Assay [9] has as its system HT-29. As to the kind of experiment: Growth inhibition of human HT-29 cells after 7 days by celltiter-glo assay. It counts as functional. The note with it: HT-29, 168 h.
The subject of assay [10] is SF-268. The assay is described as follows: Growth inhibition of human SF268 cells after 7 days by celltiter-glo assay. To be noted: SF-268, 168 h. It counts as functional.

Structures are written as SMILES. Where only a bound is given, the exact number is not on record here.

Usually GI50 stands for the concentration giving 50% growth inhibition. The low end stands for greater sensitivity of the cells, the high end for lower sensitivity of the cells. With `CO[C@@H]1[C@@H](OC(N)=O)[C@@H](O)C(N(CCCc2ccc(N(CCCl)CCCl)cc2)OC)OC1(C)C` (stereo not given in full), the GI50 in assay [1] came to 6000 nM; in [2], 5800 nM; in assay [3], 5400 nM; in [4], 9700 nM; in [5] it was 4800 nM; in assay [6] it was 1300 nM. For the same compound, the GI50 in assay [7] was 1700 nM; in assay [8], 6700 nM; in [9], 6000 nM; in [10], 5100 nM.

For the compound `CON(CCCc1ccc(N(CCCl)CCCl)cc1)C1C[C@H](O)[C@H](O)[C@@H](C)O1` (stereo not given in full), the GI50 in [1] came out at 3200 nM; in assay [2], 2700 nM; in assay [3] it was 3000 nM; in assay [4], 6500 nM; in assay [5], 6300 nM; in [6] it was 1100 nM. The GI50 in assay [7] was 1300 nM; in assay [8], 4300 nM; in assay [9] it was 2100 nM; in assay [10], 2800 nM.

Consider `CON(CCCc1ccc(N(CCCl)CCCl)cc1)C1OC[C@H](O)[C@H]1O` (stereo not given in full), for which the GI50 in assay [1] amounted to 1400 nM; in assay [2] it was 2000 nM; in assay [3], 2100 nM; in assay [4], 1900 nM; in [5], 870 nM; in assay [6], 720 nM. The GI50 in [7] turned out to be 820 nM; in [8], 2100 nM; in assay [9] it was 1200 nM; in assay [10], 1300 nM.

Consider `CON(CCCc1ccc(N(CCCl)CCCl)cc1)C1O[C@@H](CO)[C@H](O)[C@H](O)[C@H]1O` (stereo not given in full), for which the GI50 in [1] was found to be 2000 nM; in [2], 3100 nM; in [3], 2500 nM; in [4], 7900 nM; in assay [5], 7900 nM; in assay [6], 1300 nM. Besides, the GI50 was determined as 1400 nM in assay [7], 4100 nM in assay [8], 2100 nM in assay [9] and 2300 nM in assay [10].

As for `O=C(CCCc1ccc(N(CCCl)CCCl)cc1)N/N=C/[C@@H](O)[C@H](O)CO`, the GI50 was 4100 nM in [1]; 7500 nM in [2]; 6200 nM in assay [3]; 10800 nM in [4]; 4200 nM in [5]; 2600 nM in assay [6]. The GI50 was found to be 7300 nM in assay [7], 9500 nM in [8], 4800 nM in assay [9] and 2600 nM in assay [10].

With `CON(CCCc1ccc(N(CCCl)CCCl)cc1)[C@@H]1O[C@H](CO)[C@H](O)[C@H](O)[C@@H]1O`, the GI50 in assay [1] was found to be 2600 nM; in assay [2], 2700 nM; in [3], 2000 nM; in assay [4], 4300 nM; in [5], 1800 nM; in [6] it was 2400 nM. Besides, the GI50 was 2000 nM in assay [7], 3400 nM in assay [8], 1900 nM in assay [9] and 1700 nM in assay [10].

As for `CON(CCCc1ccc(N(CCCl)CCCl)cc1)C1O[C@H](CO)[C@@H](O[C@@H]2O[C@H](CO)[C@@H](O)[C@H](O)[C@H]2O)[C@H](O)[C@H]1O` (stereo not given in full), the 50% growth inhibitory concentration (GI50) in assay [1] was 1200 nM; in [2] it was 1600 nM; in assay [3] it was 1800 nM; in assay [4], 3800 nM; in assay [5], 1700 nM; in assay [6], 1800 nM. The GI50 in assay [7] amounted to 2300 nM; in assay [8], 1800 nM; in assay [9], 1900 nM; in assay [10], 1500 nM.

For the compound `CON(CCCc1ccc(N(CCCl)CCCl)cc1)C1O[C@@H](C)[C@H](O)[C@@H](O)[C@H]1O` (stereo not given in full), the GI50 is 2600 nM in assay [1]; 2500 nM in assay [2]; 2000 nM in assay [3]; 5300 nM in assay [4]; 2200 nM in [5]; 3700 nM in assay [6]. In addition, the GI50 in assay [7] is 2000 nM; in assay [8], 4200 nM; in [9] it was 2400 nM; in [10] it was 1900 nM.

Regarding `CON(CCCc1ccc(N(CCCl)CCCl)cc1)C1O[C@H](C(=O)O)[C@H](O)[C@H](O)[C@H]1NC(C)=O` (stereo not given in full), the GI50 in assay [1] worked out at 11800 nM; in assay [2], 22000 nM; in [3], 11000 nM; in assay [4], 42000 nM; in assay [5] it was 4400 nM; in [6] it was 3800 nM. Also, the GI50 in assay [7] was 19100 nM; in assay [8] it was 16700 nM; in [9], 12000 nM; in assay [10] it was 4200 nM.

`O[C@@H]1[C@H](O)COC(N(O)CCCc2ccc(N(CCCl)CCCl)cc2)[C@@H]1O` (stereo not given in full): the 50% growth inhibitory concentration (GI50) in [1] is greater than 5000 nM; in assay [2], 840 nM; in [3], 890 nM; in assay [4], 1040 nM; in [5], 3200 nM; in assay [6], 1600 nM. The GI50 is 870 nM in assay [7], greater than 5000 nM in assay [8], 900 nM in assay [9] and 1500 nM in assay [10].

Turning to `CON(CCCc1ccc(N(CCCl)CCCl)cc1)[C@@H]1O[C@H](CO)[C@@H](O)[C@H](F)[C@H]1O`, the GI50 in assay [1] came out at 3200 nM; in [2] it was 3000 nM; in [3], 2200 nM; in [4] it was 7100 nM; in assay [5] it was 7000 nM; in [6], 1300 nM. Further, the GI50 in assay [7] is 1200 nM; in assay [8], 4100 nM; in assay [9] it was 2600 nM; in assay [10], 2200 nM.

For `CON(CCCc1ccc(N(CCCl)CCCl)cc1)C1O[C@H](CO)[C@@H](O)[C@@H](O)[C@H]1O` (stereo not given in full), the GI50 amounted to 4400 nM in [1]; 3400 nM in [2]; 3000 nM in assay [3]; 9500 nM in assay [4]; 9300 nM in assay [5]; 530 nM in assay [6]. In addition, the GI50 amounted to 970 nM in assay [7], 5800 nM in [8], 600 nM in assay [9] and 3100 nM in assay [10].

With `CON(CCCc1ccc(N(CCCl)CCCl)cc1)[C@@H]1O[C@H](CO)[C@@H](O)[C@H](O)[C@H]1O`, the GI50 is 3400 nM in [1]; 4500 nM in assay [2]; 3000 nM in [3]; 12300 nM in assay [4]; 1500 nM in [5]; 1400 nM in [6]. Moreover, the GI50 in assay [7] amounted to 2800 nM; in [8] it was 5500 nM; in [9] it was 2900 nM; in assay [10], 1800 nM.

On to `CON(CCCc1ccc(N(CCCl)CCCl)cc1)[C@@H]1O[C@H](C(=O)O)[C@@H](O)[C@H](O)[C@H]1O`, for which the GI50 in assay [1] turned out to be 4900 nM; in [2], 5500 nM; in assay [3], 3100 nM; in [4] it was 9100 nM; in [5], 6000 nM; in assay [6], 990 nM. The GI50 is 1030 nM in assay [7], 3900 nM in assay [8], 3200 nM in assay [9] and 1600 nM in [10].

Regarding `O=C1O[C@@H]2[C@@H](O)[C@H](N(O)CCCc3ccc(N(CCCl)CCCl)cc3)O[C@@H]2[C@@H]1O`, the GI50 in assay [1] is 7200 nM; in [2] it was 10400 nM; in [3], 10100 nM; in assay [4], 13100 nM; in [5], 4100 nM; in assay [6], 3800 nM. The GI50 in assay [7] worked out at 8500 nM; in [8], 14800 nM; in [9] it was 9900 nM; in assay [10], 3100 nM.

With `CON(CCCc1ccc(N(CCCl)CCCl)cc1)[C@@H]1OC[C@@H](O)[C@H](O)[C@H]1O`, the GI50 worked out at 1500 nM in [1]; 2300 nM in [2]; 2200 nM in [3]; 4500 nM in [4]; 910 nM in assay [5]; 830 nM in [6]. Besides, the 50% growth inhibitory concentration (GI50) in [7] was found to be 900 nM; in [8] it was 2300 nM; in assay [9], 1600 nM; in [10] it was 1400 nM.

Consider `CON(CCCc1ccc(N(CCCl)CCCl)cc1)[C@@H]1O[C@H](CCl)[C@@H](O)[C@H](O)[C@H]1O`, for which the 50% growth inhibitory concentration (GI50) turned out to be 3200 nM in assay [1]; 3000 nM in [2]; 2100 nM in [3]; 5800 nM in assay [4]; 4900 nM in [5]; 1300 nM in assay [6]. For the same compound, the GI50 in assay [7] came out at 1200 nM; in assay [8], 3700 nM; in [9] it was 2100 nM; in assay [10] it was 2100 nM.

Turning to `CON(CCCc1ccc(N(CCCl)CCCl)cc1)C1O[C@H](CN)[C@@H](O)[C@H](O)[C@H]1O` (stereo not given in full), the GI50 was found to be 3500 nM in [1]; 3700 nM in assay [2]; 2200 nM in assay [3]; 5000 nM in [4]; 3700 nM in assay [5]; 1100 nM in assay [6]. For the same compound, the GI50 in assay [7] stood at 1300 nM; in [8] it was 2800 nM; in assay [9], 2500 nM; in assay [10] it was 2200 nM.

Regarding `CON(CCCc1ccc(N(CCCl)CCCl)cc1)C1OC[C@@H](O)[C@H](O)[C@@H]1O` (stereo not given in full), the concentration for 50% growth inhibition (GI50) in [1] turned out to be 2500 nM; in [2] it was 2300 nM; in [3], 1800 nM; in [4] it was 5200 nM; in assay [5], 1000 nM; in assay [6], 760 nM. For the same compound, the GI50 worked out at 790 nM in assay [7], 3600 nM in assay [8], 2000 nM in assay [9] and 1600 nM in assay [10].
